Results reported in ChEMBL document CHEMBL1649330, “Multicenter study for defining the breakpoint for rifampin resistance in Neisseria meningitidis by rpoB sequencing” (2010).
≈ marks a conversion by molar mass, not a printed value.

Key:
Format in all cases: functional
Neisseria meningitidis [1] = test: Antimicrobial activity against Neisseria meningitidis harboring rpoB10 H552R mutant allele by Etest
How it was run: (§1)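 Rifampin MIC by Etest on meningococcal clinical isolates collected by the participating national laboratories, with MIC read in mg/liter. The rpoB gene of each isolate was sequenced and assigned to an allele. Isolates were serogrouped by agglutination with serogroup-specific antisera.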

Neisseria meningitidis [2] = test: Antimicrobial activity against Neisseria meningitidis harboring rpoB11 H552N mutant allele by Etest; how it was run: as §1
Neisseria meningitidis [3] = test: Antimicrobial activity against Neisseria meningitidis harboring rpoB12 H552L mutant allele by Etest; how it was run: as §1
Neisseria meningitidis [4] = test: Antimicrobial activity against Neisseria meningitidis harboring rpoB13 H552Y mutant allele by Etest; how it was run: as §1
Neisseria meningitidis [5] = test: Antimicrobial activity against Neisseria meningitidis harboring rpoB14 S548F mutant allele by Etest; how it was run: as §1
Neisseria meningitidis [6] = test: Antimicrobial activity against Neisseria meningitidis harboring rpoB15 H552N mutant allele by Etest; how it was run: as §1
Neisseria meningitidis [7] = test: Antimicrobial activity against Neisseria meningitidis harboring rpoB16 H552Y mutant allele by Etest; how it was run: as §1
Neisseria meningitidis [8] = test: Antimicrobial activity against Neisseria meningitidis harboring rpoB17 H552Y mutant allele by Etest; how it was run: as §1
Neisseria meningitidis [9] = test: Antimicrobial activity against Neisseria meningitidis harboring rpoB19 S557F mutant allele by Etest; how it was run: as §1
Neisseria meningitidis [10] = test: Antimicrobial activity against Neisseria meningitidis harboring rpoB20 H552Y mutant allele by Etest; how it was run: as §1
Neisseria meningitidis [11] = test: Antimicrobial activity against Neisseria meningitidis harboring rpoB23 S548F mutant allele by Etest; how it was run: as §1
Neisseria meningitidis [12] = test: Antimicrobial activity against Neisseria meningitidis harboring rpoB26 D542N and S557F mutant allele by Etest; how it was run: as §1
Neisseria meningitidis [13] = test: Antimicrobial activity against Neisseria meningitidis harboring rpoB32 H552Y mutant allele by Etest; how it was run: as §1
Neisseria meningitidis [14] = test: Antimicrobial activity against Neisseria meningitidis harboring rpoB36 H552N mutant allele by Etest; how it was run: as §1
Neisseria meningitidis [15] = test: Antimicrobial activity against Neisseria meningitidis harboring rpoB37 G560S mutant allele by Etest; how it was run: as §1
Neisseria meningitidis [16] = test: Antimicrobial activity against Neisseria meningitidis harboring rpoB39 D542V mutant allele by Etest; how it was run: as §1
Neisseria meningitidis [17] = test: Antimicrobial activity against Neisseria meningitidis harboring rpoB44 H552Y mutant allele by Etest; how it was run: as §1
Neisseria meningitidis [18] = test: Antimicrobial activity against Neisseria meningitidis harboring rpoB45 D542V mutant allele by Etest; how it was run: as §1
Neisseria meningitidis [19] = test: Antimicrobial activity against Neisseria meningitidis harboring rpoB46 H552N mutant allele by Etest; how it was run: as §1
Neisseria meningitidis [20] = test: Antimicrobial activity against Neisseria meningitidis harboring rpoB50 S557F mutant allele by Etest; how it was run: as §1
Neisseria meningitidis [21] = test: Antimicrobial activity against Neisseria meningitidis harboring rpoB51 H552Y mutant allele by Etest; how it was run: as §1
Neisseria meningitidis [22] = test: Antimicrobial activity against Neisseria meningitidis harboring rpoB53 G560S mutant allele by Etest; how it was run: as §1
Neisseria meningitidis [23] = test: Antimicrobial activity against Neisseria meningitidis harboring rpoB57 D542N mutant allele by Etest; how it was run: as §1
Neisseria meningitidis [24] = test: Antimicrobial activity against Neisseria meningitidis expressing wild type rpoB1 allele by Etest
How it was run: (§2)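 Rifampin MIC by Etest on meningococcal isolates from participating national laboratories, with rpoB sequenced for each isolate. Values are geometric means of MICs over all isolates carrying a given allele that lacks alterations at S548, H552 and S557 and lacks D542V. Only alleles represented by at least five isolates were reported.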

Neisseria meningitidis [25] = test: Antimicrobial activity against Neisseria meningitidis expressing wild type rpoB2 allele by Etest; how it was run: as §2
Neisseria meningitidis [26] = test: Antimicrobial activity against Neisseria meningitidis expressing wild type rpoB4 allele by Etest; how it was run: as §2
Neisseria meningitidis [27] = test: Antimicrobial activity against Neisseria meningitidis expressing wild type rpoB5 allele by Etest; how it was run: as §2
Neisseria meningitidis [28] = test: Antimicrobial activity against Neisseria meningitidis expressing wild type rpoB9 allele by Etest; how it was run: as §2
Neisseria meningitidis [29] = test: Antimicrobial activity against Neisseria meningitidis expressing wild type rpoB18 allele by Etest; how it was run: as §2
Neisseria meningitidis [30] = test: Antimicrobial activity against Neisseria meningitidis expressing wild type rpoB27 allele by Etest; how it was run: as §2
Neisseria meningitidis [31] = test: Antimicrobial activity against Neisseria meningitidis expressing wild type rpoB28 allele by Etest; how it was run: as §2
Neisseria meningitidis [32] = test: Antimicrobial activity against Neisseria meningitidis expressing wild type rpoB31 allele by Etest; how it was run: as §2
Neisseria meningitidis [33] = test: Antimicrobial activity against Neisseria meningitidis expressing wild type rpoB34 allele by Etest; how it was run: as §2
Neisseria meningitidis [34] = test: Antimicrobial activity against Neisseria meningitidis expressing wild type rpoB40 allele by Etest; how it was run: as §2

CO[C@H]1/C=C/O[C@@]2(C)Oc3c(C)c(O)c4c(O)c(c(/C=N/N5CCN(C)CC5)c(O)c4c3C2=O)NC(=O)/C(C)=C\C=C\[C@H](C)[C@H](O)[C@@H](C)[C@@H](O)[C@@H](C)[C@H](OC(C)=O)[C@@H]1C [RIFAMPIN]
MIC (Neisseria meningitidis [1]): > 32 mg/L
MIC (Neisseria meningitidis [2]): > 32 mg/L
MIC (Neisseria meningitidis [3]): > 32 mg/L
MIC (Neisseria meningitidis [4]): > 32 mg/L
MIC (Neisseria meningitidis [5]): > 32 mg/L
MIC (Neisseria meningitidis [6]): > 32 mg/L
MIC (Neisseria meningitidis [7]): > 32 mg/L
MIC (Neisseria meningitidis [8]): > 32 mg/L
MIC (Neisseria meningitidis [9]): > 32 mg/L
MIC (Neisseria meningitidis [10]): > 32 mg/L
MIC (Neisseria meningitidis [11]): > 32 mg/L
MIC (Neisseria meningitidis [12]): > 32 mg/L
MIC (Neisseria meningitidis [13]): > 32 mg/L
MIC (Neisseria meningitidis [14]): 8 mg/L (≈ 9.72 µM)
MIC (Neisseria meningitidis [15]): 8 mg/L (≈ 9.72 µM)
MIC (Neisseria meningitidis [16]): > 32 mg/L
MIC (Neisseria meningitidis [17]): 256 mg/L (≈ 311 µM)
MIC (Neisseria meningitidis [18]): 256 mg/L (≈ 311 µM)
MIC (Neisseria meningitidis [19]): 256 mg/L (≈ 311 µM)
MIC (Neisseria meningitidis [20]): > 32 mg/L
MIC (Neisseria meningitidis [21]): > 32 mg/L
MIC (Neisseria meningitidis [22]): 0.125 mg/L (≈ 0.152 µM)
MIC (Neisseria meningitidis [23]): 0.125 mg/L (≈ 0.152 µM)
MIC (Neisseria meningitidis [24]): 0.225 mg/L (≈ 0.273 µM)
MIC (Neisseria meningitidis [25]): 0.057 mg/L (≈ 0.0693 µM)
MIC (Neisseria meningitidis [26]): 0.089 mg/L (≈ 0.108 µM)
MIC (Neisseria meningitidis [27]): 0.061 mg/L (≈ 0.0741 µM)
MIC (Neisseria meningitidis [28]): 0.065 mg/L (≈ 0.079 µM)
MIC (Neisseria meningitidis [29]): 0.024 mg/L (≈ 0.0292 µM)
MIC (Neisseria meningitidis [30]): 0.15 mg/L (≈ 0.182 µM)
MIC (Neisseria meningitidis [31]): 0.025 mg/L (≈ 0.0304 µM)
MIC (Neisseria meningitidis [32]): 0.015 mg/L (≈ 0.0182 µM)
MIC (Neisseria meningitidis [33]): 0.029 mg/L (≈ 0.0352 µM)
MIC (Neisseria meningitidis [34]): 0.034 mg/L (≈ 0.0413 µM)
